Results from ChEMBL document CHEMBL4020827, “Targeting Multiple Effector Pathways in Pancreatic Ductal Adenocarcinoma with a G-Quadruplex-Binding Small Molecule” (J Med Chem, 2018).

What was measured:
[1] = tested on: Mus musculus; experiment: Toxicity in CD-1 nude mouse xenografted with human MIAPaCa2 cells assessed as change in body weight at 15 mg/kg, iv administered twice weekly for 4 weeks measured for 40 days; format: organism-based; settings: in vivo, 960 h
[2] = species on record: Homo sapiens; experiment: Binding affinity to 5'-FAM/3'-TAMRA labeled human telomeric F21T G-quadruplex DNA assessed as change in melting temperature at 1 uM by FRET assay
How it was run: (§1)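 FRET melting with FAM/TAMRA dual-labelled oligonucleotides at 400 nM, annealed at 95 °C for 10 min in 60 mM potassium cacodylate pH 7.4 and slowly cooled. Ligand final 1 μM; solution contains 50 mM K+. Fluorescence read every 0.5 °C over 30–100 °C with 30 s hold, excitation 450–495 nm and emission 515–545 nm. ΔTm from curve fitting, triplicate measurements.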

[3] = Binding affinity to 5'-FAM/3'-TAMRA labeled BCL2 promoter G-quadruplex DNA (unknown origin) assessed as change in melting temperature at 1 uM by FRET assay; how it was run: as §1
[4] = tested on: PANC-1; experiment: Growth inhibition of human PANC1 cells after 96 hrs by SRB assay; format: functional, cell-based; settings: PANC-1, 96 h
[5] = tested on: MIA PaCa-2; experiment: Antitumor activity against human MIAPaCa2 cells xenografted in CD-1 nude mouse assessed as change in tumor volume at 10 mg/kg, iv administered twice weekly for 4 weeks measured on day 62 relative to control; format: functional
How it was run: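 Female CD-1 nude mice (2-3 months, 20−25 g) given 5 x 10^6 MIA PaCa-2 cells subcutaneously in right flank with Matrigel; dosing began once tumors were established (approx. 13 days, mean 0.05 cm3). Eight mice/group, IV in saline twice weekly for 28 days (8 doses) against a saline group. Tumors measured by calliper (length × width × height × π/6), with body weight. Student's t test.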

[6] = tested on: Mus musculus; experiment: Hepatotoxicity in CD-1 nude mouse xenografted with human MIAPaCa2 cells at 15 mg/kg, iv administered twice weekly for 4 weeks by hematoxylin and eosin staining based assay; format: toxicity, organism-based; settings: in vivo, 672 h
[7] = tested on: PANC-1; experiment: Effect on CBFA2T3 gene expression in human PANC1 cells at 400 nM after 6 hrs by RNA sequence analysis relative to control; format: functional
How it was run: (§2)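 PANC-1 (0.35 x 10^6) or MIA PaCa-2 (1.5 x 10^6) cells seeded overnight in 60 mm plates, then exposed to 400 nM compound for 6 or 24 h; untreated cells as controls. Cells were mycoplasma-free and STR-certified. Differential expression by RNA-seq, called at FDR < 0.1.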

[8] = tested on: PANC-1; experiment: Effect on GLI1 gene expression in human PANC1 cells at 400 nM after 6 hrs by RNA sequence analysis relative to control; format: functional; how it was run: as §2
[9] = tested on: PANC-1; experiment: Effect on PAK1 gene expression in human PANC1 cells at 400 nM after 6 hrs by RNA sequence analysis relative to control; format: functional
[10] = tested on: PANC-1; experiment: Effect on ROBO3 gene expression in human PANC1 cells at 400 nM after 6 hrs by RNA sequence analysis relative to control; format: functional
How it was run: (§3)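 RNA-seq: cells seeded overnight in 60 mm plates (PANC-1 0.35 x 10^6, MIA PaCa-2 1.5 x 10^6 cells/well), then exposed to 400 nM compound for 6 or 24 h against untreated controls. Cell lines mycoplasma-free by RNA-capture ELISA and STR-profiled. Differentially expressed genes called at FDR < 0.1.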

[11] = tested on: PANC-1; experiment: Effect on SHANK2 gene expression in human PANC1 cells at 400 nM after 6 hrs by RNA sequence analysis relative to control; format: functional; how it was run: as §3
[12] = tested on: PANC-1; experiment: Effect on SHC2 gene expression in human PANC1 cells at 400 nM after 6 hrs by RNA sequence analysis relative to control; format: functional; how it was run: as §3
[13] = tested on: PANC-1; experiment: Effect on TEAD2 gene expression in human PANC1 cells at 400 nM after 6 hrs by RNA sequence analysis relative to control; format: functional; how it was run: as §3
[14] = tested on: MIA PaCa-2; experiment: Effect on FASN gene expression in human MIAPaCa2 cells at 400 nM after 6 hrs by RNA sequence analysis relative to control; format: functional; how it was run: as §2
[15] = tested on: MIA PaCa-2; experiment: Effect on IQSEC1 gene expression in human MIAPaCa2 cells at 400 nM after 6 hrs by RNA sequence analysis relative to control; format: functional; how it was run: as §2
[16] = tested on: MIA PaCa-2; experiment: Effect on MAPK11 gene expression in human MIAPaCa2 cells at 400 nM after 6 hrs by RNA sequence analysis relative to control; format: functional
[17] = tested on: MIA PaCa-2; experiment: Effect on PIK3R2 gene expression in human MIAPaCa2 cells at 400 nM after 6 hrs by RNA sequence analysis relative to control; format: functional
[18] = tested on: MIA PaCa-2; experiment: Effect on PRDM16 gene expression in human MIAPaCa2 cells at 400 nM after 6 hrs by RNA sequence analysis relative to control; format: functional
[19] = tested on: MIA PaCa-2; experiment: Effect on PRKCZ gene expression in human MIAPaCa2 cells at 400 nM after 6 hrs by RNA sequence analysis relative to control; format: functional; how it was run: as §3
[20] = tested on: MIA PaCa-2; experiment: Effect on TEAD2 gene expression in human MIAPaCa2 cells at 400 nM after 6 hrs by RNA sequence analysis relative to control; format: functional; how it was run: as §3
[21] = tested on: MIA PaCa-2; experiment: Effect on TEAD3 gene expression in human MIAPaCa2 cells at 400 nM after 6 hrs by RNA sequence analysis relative to control; format: functional; how it was run: as §3
[22] = tested on: MIA PaCa-2; experiment: Effect on TP73 gene expression in human MIAPaCa2 cells at 400 nM after 6 hrs by RNA sequence analysis relative to control; format: functional; how it was run: as §3
[23] = tested on: PANC-1; experiment: Effect on AKT1 gene expression in human PANC1 cells at 400 nM after 24 hrs by RNA sequence analysis relative to control; format: functional; how it was run: as §2
[24] = tested on: PANC-1; experiment: Effect on MAPK9 gene expression in human PANC1 cells at 400 nM after 24 hrs by RNA sequence analysis relative to control; format: functional
[25] = tested on: PANC-1; experiment: Effect on PFKL gene expression in human PANC1 cells at 400 nM after 24 hrs by RNA sequence analysis relative to control; format: functional
[26] = tested on: PANC-1; experiment: Effect on RPTOR gene expression in human PANC1 cells at 400 nM after 24 hrs by RNA sequence analysis relative to control; format: functional; how it was run: as §3
[27] = tested on: PANC-1; experiment: Effect on TEAD4 gene expression in human PANC1 cells at 400 nM after 24 hrs by RNA sequence analysis relative to control; format: functional; how it was run: as §3
[28] = tested on: MIA PaCa-2; experiment: Effect on GLI4 gene expression in human MIAPaCa2 cells at 400 nM after 24 hrs by RNA sequence analysis relative to control; format: functional; how it was run: as §2
[29] = tested on: MIA PaCa-2; experiment: Effect on IQSEC1 gene expression in human MIAPaCa2 cells at 400 nM after 24 hrs by RNA sequence analysis relative to control; format: functional; how it was run: as §2
[30] = tested on: MIA PaCa-2; experiment: Effect on MAPK11 gene expression in human MIAPaCa2 cells at 400 nM after 24 hrs by RNA sequence analysis relative to control; format: functional
[31] = tested on: MIA PaCa-2; experiment: Effect on PCK2 gene expression in human MIAPaCa2 cells at 400 nM after 24 hrs by RNA sequence analysis relative to control; format: functional
[32] = tested on: MIA PaCa-2; experiment: Effect on PFKL gene expression in human MIAPaCa2 cells at 400 nM after 24 hrs by RNA sequence analysis relative to control; format: functional

## O=C1c2ccc3c4c(c(NCCN5CCCC5)cc(c24)C(=O)N1CCCN1CCOCC1)C(=O)N(CCCN1CCOCC1)C3=O
[1]
  Activity: Non-Toxic
[2]
  ΔTm: 11.8 °C
[3]
  ΔTm: 13.3 °C
[4]
  IC50: 18 nM
[5]
  Activity: -51.7%
[6]
  Activity: Non-Toxic
[7]
  log2FC: -2.18
[8]
  log2FC: 0.03
[9]
  log2FC: -0.54
[10]
  log2FC: -0.75
[11]
  log2FC: -1.65
[12]
  log2FC: -0.52
[13]
  log2FC: -0.22
[14]
  log2FC: -0.06
[15]
  log2FC: -1.11
[16]
  log2FC: -0.53
[17]
  log2FC: -0.55
[18]
  log2FC: -2.73
[19]
  log2FC: -1.87
[20]
  log2FC: -0.65
[21]
  log2FC: -1.06
[22]
  log2FC: -2.36
[23]
  log2FC: -1.04
[24]
  log2FC: -0.75
[25]
  log2FC: -0.98
[26]
  log2FC: -0.5
[27]
  log2FC: -0.47
[28]
  log2FC: -1.85
[29]
  log2FC: -0.53
[30]
  log2FC: -2.56
[31]
  log2FC: -0.82
[32]
  log2FC: -1.18
